According to the RNAGym collection of RNA variant scans (doi:10.1126/science.aae0568):
Fewer inactive variants are shown than the library holds.

B1: tRNA (parent)
chain: GUUCCGUUGGCGUAAUGGUAACGCGUCUCCCUCCUAAGGAGAAGACUGCGGGUUCGAGUCCCGUACGGAACG

Variants of: B1
Test: yeast fitness relative to wild type (ratio to wild type); higher = fitter; tRNA-Arg(CCU), competitive growth, 37 C, YPD
Outline: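 For this measurement, the tRNA-Arg(CCU) gene was varied by chemical synthesis at a 3% per-site mutation rate across 69 sites, and each variant was placed at the native genomic locus in Saccharomyces cerevisiae. The pooled strains went through a 24-hour competition in YPD at 37°C in six parallel replicates, with amplicons from start and end populations read by 100-nucleotide paired-end sequencing. Darwinian fitness relative to wild type followed from the change in each genotype's frequency. Genotypes needed ≥ 100 starting reads, and estimates < 0.5 were set to 0.5.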

Row | Variant | yeast fitness
1 | G18A C55U G56C A70G | ≤ 0.5
2 | G18A A65U A69U | 0.718
3 | G18A A42G G48C | ≤ 0.5
4 | G18A G25C A69C | 0.519
5 | G18A C30U G41C | ≤ 0.5
6 | G18A C33U A42G C60G C62G | ≤ 0.5
7 | G18A C34U A40G C66G | ≤ 0.5
8 | G17C G56C G58C | ≤ 0.5
9 | G18A C60U A65G | ≤ 0.5
10 | G17C G52C C61A C66G | 0.637
11 | G18A U26G G50C C62A G63C | ≤ 0.5
12 | G18A A21U | 0.528
13 | G18C A45C A65U | ≤ 0.5
14 | G17C U19A A36C A37U A65C | 0.592
15 | G17C U28A C30A C31A C60G A65G | ≤ 0.5
16 | G17C U47A | 0.695
17 | G18A C22A A37C G48A | ≤ 0.5
18 | G18A G56A | 0.705
19 | G18A G56C | 0.521
20 | G18C A20U C31U G48A C55U G68U | 0.586
21 | G17C U19C U59A | ≤ 0.5
22 | G18A U54A | 0.597
23 | G18C A21C A69U | ≤ 0.5
24 | G18C A45G G50U U53A | ≤ 0.5

Row | Variant | yeast fitness
25 | G17C U28G U54A C62U A70C | ≤ 0.5
26 | G18A C29G C49G G63C | ≤ 0.5
27 | G18A C34A U47C | ≤ 0.5
28 | G18A A20U A36U A65U | ≤ 0.5
29 | G18A A20U A69U | 0.686
30 | G18A A43C | 0.637
31 | G18A A43G | 0.904
32 | G18A C24A C31A G68U | ≤ 0.5
33 | G17U C27G C30U C60A | ≤ 0.5
34 | G18A C29A C33U C60G | ≤ 0.5
35 | G17C G44A G48A | 0.529
36 | G18A U26G C55U C60G | 0.512
37 | G18C A65U | 0.691
38 | G18A U26C A40C U54A | ≤ 0.5
39 | G18A C29G A37G C60A C62G | 0.728
40 | G18A A37U C61U U64A | ≤ 0.5
41 | G18A U19C C22G C24A G39C A45C | 0.619
42 | G18A C22A C61A A65G A70U | 0.585
43 | G18A G41C U53A | 0.557
44 | G17U A45U C55U A70C | ≤ 0.5
45 | G17C G63A C66U | ≤ 0.5
46 | G18C A65C G68A | ≤ 0.5
47 | G18C C24U | 0.641
48 | G18C C24A | ≤ 0.5

Row | Variant | yeast fitness
49 | G18A U19A C61G | ≤ 0.5
50 | G18C A21C C30G C46G | ≤ 0.5
51 | G18A G41A C66G | ≤ 0.5
52 | G18C C22U C31A C61G | ≤ 0.5
53 | G18C A36G A37C | ≤ 0.5
54 | G18A G25C | 0.746
55 | G18A U53A C66U | ≤ 0.5
56 | G18C A42C U54A | ≤ 0.5
57 | G18A A57G | 0.854
58 | G18A A57C | 0.626
59 | G18A A57U | 0.588
60 | G18A C27G C49G C62G C66U A69C | ≤ 0.5
61 | G18A G23A G58C A70C | ≤ 0.5
62 | G18A A20U C29G A37U C55A C66U | ≤ 0.5
63 | G18A G48C C49A U53A G56A G58C | ≤ 0.5
64 | G18A U32A | 0.513
65 | G18A A21U G48A | 0.571
66 | G18A C30U A57C | ≤ 0.5
67 | G18A G25A C46U C55G A69C | ≤ 0.5
68 | G18A G25A C46U | 0.508
69 | G17U A37G A42U G48C C49U | ≤ 0.5
70 | G18A C30U G41C G50A A65C | ≤ 0.5
71 | G18A A57G A69U | ≤ 0.5
72 | G18C A43C C62A | ≤ 0.5

Row | Variant | yeast fitness
73 | G17U A21C G25C | 0.541
74 | G17C U26G G39C A40U C61U | ≤ 0.5
75 | G18A C46U U59C C60A G68A | ≤ 0.5
76 | G18A A20C C34U A36U G39C A70U | ≤ 0.5
77 | G18A A36C U64A | 0.575
78 | G18A C24G C49A | ≤ 0.5
79 | G18A C34U A43C U53G | ≤ 0.5
80 | G17C G51A U59A C66A | ≤ 0.5
81 | G18C C24U A40U G56A A65G C66U | ≤ 0.5
82 | G18C A36G C61A | ≤ 0.5
83 | G18A C27A G48A | 0.612
84 | G17C U59G | 0.674
85 | G18A G25A G38A A57G | ≤ 0.5
86 | G18A G51C G63A | ≤ 0.5
87 | G17U G67C | 0.798
88 | G18A A20U C29G A37U G48A | ≤ 0.5
89 | G17C G52A G56A A65U A70G | ≤ 0.5
90 | G18A G58C | 0.792
91 | G18A G58A | 0.765
92 | G18A U32C A65G | 0.535
93 | G18A A20G A69C | ≤ 0.5
94 | G17C G63A | 0.674
95 | G18A U19A G51C U64C | ≤ 0.5
96 | G18C C22G C55A A70U | ≤ 0.5

Row | Variant | yeast fitness
97 | G18A G50C C55G | ≤ 0.5
98 | G18A | 0.76
99 | G18C | 0.659
100 | G18A G25A C49U C62U | ≤ 0.5
101 | G17C U28G U54A | ≤ 0.5
102 | G18A G68A | 0.795
103 | G18A G68U | 0.711
104 | G17C U19C A65G | 0.573
105 | G18C A21U C24U U28A | 0.629
106 | G18A U53A C62G | ≤ 0.5
107 | G18A G39A A40C A70U | ≤ 0.5
108 | G17C G48A A65C | 0.654
109 | G18C A43U | 0.674
110 | G18C A40G A42G G58C | ≤ 0.5
111 | G18C C24G C49G C61U | ≤ 0.5
112 | G18A C34U A43C C46G | ≤ 0.5
113 | G17U C24A C31U | ≤ 0.5
114 | G18A A20U C27G | 0.526
115 | G17C U32G C34A A40U A43C | ≤ 0.5
116 | G18C C22G | 0.682
117 | G18C C22U | 0.558
118 | G18A G48A | 0.765
119 | G18A C24U G48C U53G | 0.583
120 | G17C G67A | 0.67

Row | Variant | yeast fitness
121 | G18A C24U C30U C34U U54A | 0.531
122 | G18A G58C G68A | ≤ 0.5
123 | G18C A45U G56U U64A A69C | 0.786
124 | G18A C30U G41C G50A G67C | 0.666
125 | G18A C31A G56C | ≤ 0.5
126 | G18A C29U C31A C55U G68C | ≤ 0.5
127 | G18A C33G C34G | ≤ 0.5
128 | G18A G58C A65U | ≤ 0.5
129 | G17C G41C | 0.664
130 | G18A C49A G63A | ≤ 0.5
131 | G17U A21G C46U | 0.588
132 | G17C U19C C27U A65C | 0.641
133 | G18A U28C U47A | ≤ 0.5
134 | G18C A20G C29A G67A | ≤ 0.5
135 | G18C A21G A70C | 0.572
136 | G17C G48C A65G | 0.562
137 | G18A C34U U35C | ≤ 0.5
138 | G18C C22U C29A A42G | 0.541
139 | G18A C31U G58A | 0.643
140 | G18A C24U G58A | ≤ 0.5
141 | G18C C24G A70G | ≤ 0.5
142 | G17C G48U | ≤ 0.5
143 | G18A C29G A37G G44C | 0.598
144 | G18A G63A A69C | 0.827

Row | Variant | yeast fitness
145 | G18A A21C A43C G48A G52A G63A | ≤ 0.5
146 | G18A U28C G50U | ≤ 0.5
147 | G18A A57U A70C | 0.536
148 | G18A C29U A37G | ≤ 0.5
149 | G18A A37U | 0.6
150 | G18A A37C | 0.727
151 | G17C U35C A37G G51C | ≤ 0.5
152 | G17C U26A A69C | ≤ 0.5
153 | G18C A37C C49G | 0.663
154 | G17C U26C C46U U64A | ≤ 0.5
155 | G18A C49G C60G | ≤ 0.5
156 | G18A G44A C62U | ≤ 0.5
157 | G18C C22U U26G C30G C55G C66A | ≤ 0.5
158 | G18A G50A C61U | ≤ 0.5
159 | G18A G38A | 0.73
160 | G18C A20G C29A C49U | ≤ 0.5
161 | G17C G44C | 0.58
162 | G18A C46G A65U | 0.697
163 | G18C C22A A45C C46U A65C | ≤ 0.5
164 | G18A A21C G58C C60U | ≤ 0.5
165 | G17U A40C | 0.823
166 | G17U U28A C29G C33U C34G A42U | ≤ 0.5
167 | G18C A37U G48C C49A | ≤ 0.5
